The results in this text go back to ChEMBL document CHEMBL4765234 (J Med Chem, 2016).

pEC50, pKd: −log10 of the molar value. The source made the active and inactive calls. No cut-off for these calls is given here.

Test [1] concerns the target Free fatty acid receptor 1 (Rattus norvegicus) (UniProt Q8K3T4). The test can be described thus: Agonist activity at GPR40 in Sprague-Dawley rat pancreatic islets assessed as induction of glucose-mediated insulin secretion measured after 90 mins in EBSS buffer by ELISA. In kind it is tissue-based. The settings on record: Pancreatic islet. An outline of the steps: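 Glucose-dependent insulin secretion in mouse MIN6 cells or rat islet cells, scored as secretion above the glucose-alone level.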
On the technique in general: In an ELISA, binding on a coated surface is turned into a signal by an enzyme label.

For test [2], the target named is T1, Free fatty acid receptor 1 (Homo sapiens, UniProt O14842). The test can be described thus: Agonist activity at human recombinant full length GPR40 overexpressed in human HEK293 cells assessed as increase in intracellular calcium level measured over 3 mins by calcium 4 dye based FLIPR assay relative to 100 uM linoleic acid. In kind it is functional, cell-based. The settings on record: filed as agonist. A digest of the protocol:
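HEK293 cells overexpressing hGPR40 (25K/well) were cultured overnight in DMEM/F12 with 0.2% FBS and geneticin. Compound was tested at 40 μM–0.1 nM final (20-point, 1% DMSO), and FLIPR fluorescence was read over 3 min.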
On the technique in general: Calcium flux is commonly read through the fluorescence of an indicator in the cells.

The target in test [3] is T1, Free fatty acid receptor 1. The test can be described thus: Agonist activity at human recombinant full-length Prolink-tagged GPR40 fused with EA-tagged beta-arrestin expressed in human HEK293 cells assessed as induction of beta-arrestin recruitment measured after 90 mins by beta-galactosidase based PathHunter assay relative to control. In kind it is cell-based. The settings on record: filed as agonist. An outline of the steps:
(§1)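 PathHunter β-gal complementation. Cells were incubated overnight at 5000/well in medium with 1% heat-inactivated FBS. Compound was added as a 20-point 2-fold series from a top final of 100 μM (1% DMSO) for 90 min at 37 °C, followed by detection reagents and chemiluminescence read after 1 h at rt.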

Test [4] deals with Free fatty acid receptor 1 (Mus musculus, UniProt Q76JU9). The test can be described thus: Agonist activity at Prolink-tagged mouse GPR40 fused with EA-tagged beta-arrestin expressed in human U2OS cells assessed as induction of beta-arrestin recruitment measured after 90 mins by beta-galactosidase based PathHunter assay. In kind it is cell-based. An outline of the steps:
as §1

In test [5] the target is Free fatty acid receptor 1 (Rattus norvegicus) (UniProt Q8K3T4). Briefly: Agonist activity at Prolink-tagged rat GPR40 fused with EA-tagged beta-arrestin expressed in human U2OS cells assessed as induction of beta-arrestin recruitment measured after 90 mins by beta-galactosidase based PathHunter assay relative to control. The following applies: filed as agonist. In kind it is cell-based. A digest of the protocol: as §1
A general note: Recruitment of arrestin is a read-out of receptor activation apart from second messengers.

Test [6] addresses T1, Free fatty acid receptor 1. The test can be described thus: Agonist activity at human recombinant full length GPR40 overexpressed in human HEK293 cells assessed as increase in inositol phosphate accumulation in presence of terbium cryptate-labeled anti IP1/d2-labelled IP1 measured after 120 mins by HTRF assay. The class given is functional, cell-based. An outline of the steps: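 HEK293 hGPR40 cells (20K/well) were cultured overnight, washed, and held in IP1 stimulation buffer. IP-1 was measured by competitive HTRF immunoassay with terbium cryptate anti-IP1 mAb and d2-labelled IP1.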

Test [7] has as its target T1, Free fatty acid receptor 1. Briefly: Displacement of [3H]-(S)-2-(6-((2',6'-dimethyl-4'-(3-(methylsulfonyl)propoxy)biphenyl-3-yl)methoxy)-2,3-dihydrobenzofuran-3-yl)acetic acid from human recombinant full-length GPR40 expressed in human HEK293 cell membrane assessed as dissociation constant measured after 2 hrs by radioligand competitive assay. In kind it is cell membranes.

Test [8] addresses T2, Peroxisome proliferator-activated receptor alpha (Homo sapiens) (UniProt Q07869).
T2 sequence (whole entry): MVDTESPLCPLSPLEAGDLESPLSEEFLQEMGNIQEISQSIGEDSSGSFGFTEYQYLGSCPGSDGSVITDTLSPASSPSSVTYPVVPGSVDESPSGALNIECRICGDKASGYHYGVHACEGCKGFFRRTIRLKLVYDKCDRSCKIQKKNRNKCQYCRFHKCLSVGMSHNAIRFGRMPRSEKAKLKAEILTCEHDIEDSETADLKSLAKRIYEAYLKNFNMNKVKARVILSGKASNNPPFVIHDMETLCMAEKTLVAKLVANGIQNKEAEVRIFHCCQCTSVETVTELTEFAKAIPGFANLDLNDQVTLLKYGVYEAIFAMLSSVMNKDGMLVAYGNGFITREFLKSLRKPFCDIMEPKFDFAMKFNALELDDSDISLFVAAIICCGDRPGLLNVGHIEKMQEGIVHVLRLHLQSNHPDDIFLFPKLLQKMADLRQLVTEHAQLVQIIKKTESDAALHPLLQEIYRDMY
Briefly: Displacement of [3H]-[…] from PPARalpha (unknown origin) expressed in baculovirus infected Sf9 insect cells upto 30 uM measured after 10 hrs by microbeta scintillation counting analysis. The following applies: dose microM <=30, time 10.0 hrs. An outline of the steps:
(§2)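 Scintillation proximity assay. Sf9 lysates with baculovirus-expressed PPARα (0.3 μg), PPARδ (0.5 μg) or PPARγ (1.25 μg), each with RXRα, were bound via biotinylated DR2 oligo (0.126 nM) to streptavidin yttrium silicate beads. Buffer was HEPES pH 7.8 with KCl, MgCl2, DTT, CHAPS, 14% glycerol and salmon sperm DNA. A 3H reference agonist ligand was used, with 11 compound concentrations, for 10 h. Nonspecific binding was defined with 10000 nM unlabeled reference. Ki was derived from IC50.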

Test [9] has as its target T3, Peroxisome proliferator-activated receptor delta (Homo sapiens) (UniProt Q03181).
T3 sequence (whole entry): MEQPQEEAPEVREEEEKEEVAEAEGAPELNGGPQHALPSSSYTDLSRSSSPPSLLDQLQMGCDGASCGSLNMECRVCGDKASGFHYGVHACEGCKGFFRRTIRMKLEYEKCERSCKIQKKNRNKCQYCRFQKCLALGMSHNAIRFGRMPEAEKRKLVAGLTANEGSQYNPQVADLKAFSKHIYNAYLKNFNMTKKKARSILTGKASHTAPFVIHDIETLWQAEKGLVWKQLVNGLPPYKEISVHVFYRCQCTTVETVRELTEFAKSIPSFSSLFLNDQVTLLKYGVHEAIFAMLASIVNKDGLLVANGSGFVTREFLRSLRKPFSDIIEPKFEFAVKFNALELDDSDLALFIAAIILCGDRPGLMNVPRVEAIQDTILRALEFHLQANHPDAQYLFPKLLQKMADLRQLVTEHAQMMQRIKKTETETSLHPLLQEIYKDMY
The test can be described thus: Displacement of [3H]-[…] from PPARdelta (unknown origin) expressed in baculovirus infected Sf9 insect cells upto 30 uM measured after 10 hrs by microbeta scintillation counting analysis. The following applies: dose microM <=30, time 10.0 hrs. An outline of the steps: as §2

Test [10] addresses T4, Peroxisome proliferator-activated receptor gamma (Homo sapiens) (UniProt P37231).
T4 sequence (whole entry): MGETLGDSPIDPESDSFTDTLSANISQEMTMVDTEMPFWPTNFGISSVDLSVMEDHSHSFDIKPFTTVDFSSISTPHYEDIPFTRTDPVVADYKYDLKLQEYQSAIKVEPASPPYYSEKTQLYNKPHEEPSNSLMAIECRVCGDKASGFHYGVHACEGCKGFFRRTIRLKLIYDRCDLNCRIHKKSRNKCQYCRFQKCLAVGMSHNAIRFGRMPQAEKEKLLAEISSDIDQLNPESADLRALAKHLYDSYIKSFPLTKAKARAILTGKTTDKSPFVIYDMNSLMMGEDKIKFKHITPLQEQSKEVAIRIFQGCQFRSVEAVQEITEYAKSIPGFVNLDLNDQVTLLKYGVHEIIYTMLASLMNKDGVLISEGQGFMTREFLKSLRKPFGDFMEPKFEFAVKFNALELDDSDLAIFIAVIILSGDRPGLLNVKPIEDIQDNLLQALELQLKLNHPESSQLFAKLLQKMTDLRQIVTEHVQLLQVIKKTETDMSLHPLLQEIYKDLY
The test can be described thus: Displacement of [3H]-[…] from PPARgamma (unknown origin) expressed in baculovirus infected Sf9 insect cells upto 30 uM measured after 10 hrs by microbeta scintillation counting analysis. The settings on record: dose microM <=30, time 10.0 hrs. An outline of the steps: as §2

Sequence of Free fatty acid receptor 1 (Rattus norvegicus) (Q8K3T4 whole entry, the tested form may be a part): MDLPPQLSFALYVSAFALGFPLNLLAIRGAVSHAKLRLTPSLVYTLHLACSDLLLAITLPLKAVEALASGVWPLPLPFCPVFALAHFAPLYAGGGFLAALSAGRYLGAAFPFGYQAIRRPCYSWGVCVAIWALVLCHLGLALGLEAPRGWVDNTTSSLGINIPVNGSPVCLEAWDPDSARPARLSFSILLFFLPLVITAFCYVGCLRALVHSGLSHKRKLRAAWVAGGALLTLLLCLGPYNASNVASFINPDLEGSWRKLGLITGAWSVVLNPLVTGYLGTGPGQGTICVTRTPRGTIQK
T1 sequence (O14842 whole entry): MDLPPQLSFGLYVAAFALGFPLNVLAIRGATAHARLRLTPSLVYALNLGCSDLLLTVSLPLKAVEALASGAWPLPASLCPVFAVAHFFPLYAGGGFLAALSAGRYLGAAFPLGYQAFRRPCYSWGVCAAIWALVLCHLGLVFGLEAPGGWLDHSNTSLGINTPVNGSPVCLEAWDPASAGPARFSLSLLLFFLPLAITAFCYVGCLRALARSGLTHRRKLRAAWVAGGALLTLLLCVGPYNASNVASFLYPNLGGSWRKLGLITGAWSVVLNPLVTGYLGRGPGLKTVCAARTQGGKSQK
Sequence of Free fatty acid receptor 1 (Mus musculus, UniProt Q76JU9) (Q76JU9 whole entry, the tested form may be a part): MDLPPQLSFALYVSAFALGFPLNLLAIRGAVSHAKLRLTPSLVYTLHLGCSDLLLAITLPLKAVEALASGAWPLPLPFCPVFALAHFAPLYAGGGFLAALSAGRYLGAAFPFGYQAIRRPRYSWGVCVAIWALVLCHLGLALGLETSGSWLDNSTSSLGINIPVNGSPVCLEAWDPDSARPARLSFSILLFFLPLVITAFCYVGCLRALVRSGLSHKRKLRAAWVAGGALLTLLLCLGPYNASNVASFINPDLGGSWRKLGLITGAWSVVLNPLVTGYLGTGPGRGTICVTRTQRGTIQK

The term Emax denotes the size of the effect at its maximum, as opposed to the concentration needed. Usually pEC50 stands for −log10 of the EC50, conventionally taken in molar units. A word on the pKd: it is the negative decadic logarithm of the Kd, by convention in mol/L. `O=C(O)CCc1ccc(OCc2ccc(CN3CCC4(C=Cc5ccccc54)CC3)cc2)cc1F`: the outcome in [1], in [8], in test [9] and in test [10] was inactive. The Emax in test [2] was 80%; in [3], 144%; in test [5], 114%. Further, the values for the pEC50 in test [4] and in [6] were 7.49 and 7.41, respectively. Also, in test [7], the pKd is 7.24.
In the case of `CC#C[C@@H](CC(=O)O)c1ccc(OCc2ccc(CN3CCC4(C=Cc5ccccc54)CC3)cc2)cc1` [LY2881835], the result in test [1] (filed as agonist) was Active. Further, the Emax was 62% in test [2], 137% in test [3] and 124% in test [5]. Besides, the pEC50 in test [4] (u2os) was 9.07; in test [6], 8.92. In test [7], the negative-log Kd (pKd) was 8.60. Besides, the result in test [8], in [9] and in test [10] was inactive.
With `CC#C[C@@H](CC(=O)O)c1ccc(OCc2ccc(CN3CCCc4cccc(OC)c43)s2)cc1`, the Emax in [3] came out at 139%; in test [5] it was 121%. For the same compound, in test [4], the pEC50 is 9.00.
On to `CC#C[C@@H](CC(=O)O)c1ccc(OCc2ccc(CN3CCC4(CC3)CN(C)c3ccccc34)cc2)cc1`, for which, in test [1] (filed as agonist), the outcome was Active. Also, the Emax in [2] amounted to 47%; in test [3], 134%; in test [5], 126%. The pEC50 was 8.48 in [4] and 7.92 in [6]. The pKd in [7] is 8.02. Further, the outcome in test [8], in test [9] and in test [10] was inactive.
As for `CC#C[C@@H](CC(=O)O)c1ccc(OCc2ccc(CN3CCC4(C=Cc5ccccc54)CC3)s2)cc1`, the outcome in test [1] (filed as agonist) was Active. Moreover, the maximal effect (Emax) was determined as 50% in [2], 116% in test [3] and 113% in test [5]. For the same compound, the negative logarithm of the EC50 (pEC50) in [4] is 9.34; in test [6], 9.22. Besides, in test [7], the negative-log Kd (pKd) was 8.70. In addition, the outcome in [8], in [9] and in test [10] was inactive.
As for `CC#C[C@@H](CC(=O)O)c1ccc(OCc2ccc(CN3CCC4(CCc5ccccc54)CC3)cc2)cc1`, the outcome in test [1] (filed as agonist) was Active. The Emax in test [2] was 46%; in [3], 137%; in test [5], 135%. Also, the pEC50 in test [4] is 9.06; in [6] it was 8.21. In [7], the pKd was 8.66. Also, the outcome in test [8], in test [9] and in test [10] was inactive.
Take `CC#C[C@@H](CC(=O)O)c1ccc(OCc2ccc(CN3CCC4(CCc5ccccc54)CC3)s2)cc1`: the outcome in test [1] (filed as agonist) was Active. Further, the maximal response (Emax) stood at 50% in test [2], 121% in test [3] and 108% in test [5]. Moreover, the pEC50 in [4] is 8.92; in [6] it was 8.21. In test [7], the pKd is 8.46. Also, the outcome in test [8], in test [9] and in [10] was inactive.
On to `O=C(O)C[C@@H](c1ccc(OCc2ccc3nc(-c4ccccc4)nn3c2)cc1)c1ccon1`, for which the result in test [1], in [8], in test [9] and in test [10] was inactive. In addition, the maximal effect (Emax) in test [2] was determined as 54%; in test [3], 141%; in [5] it was 61%. Further, the pEC50 in test [4] was 5.42; in test [6] it was 7.17. For the same compound, the negative logarithm of the Kd (pKd) in test [7] is 7.43.
